# The source made the active and inactive calls. The rule behind the calls is not given here.
# Tests used:
# Escherichia coli [1] = assay: Induction of resistance development in Escherichia coli ATCC BAA-2452 assessed as increase in MIC by microtiter plate reader assay; format: functional, organism-based
# Outline: (§1)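 Serial passage resistance assay with 2-fold microdilution MICs in 96-well plates. Each passage takes the well with the highest concentration still permitting growth, adjusts it to 0.5 McFarland, and dilutes it to a final 5 × 10^5 CFU/mL for the next passage. Eighteen passages; MIC recorded at each. Triplicate.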
# [2] = Membrano-lytic effect in mammalian membrane mimic DOPC/cholesterol (10:1) large unilamellar vesicles assessed as calcein leakage measured at 50 microg/ml measured after 100 mins by multimode microplate reader assay; format: cell membranes; settings: dose 50.0 µg/ml
# Outline: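 Calcein (70 mM) loaded into extruded 100 nm LUVs: DOPC:DOPG 7:3 (w/w) as the bacterial mimic, DOPC/cholesterol 10:1 (w/w) as the mammalian mimic. Free dye removed by gel filtration. Liposomes at 40 μM final lipid in PBS mixed 1:1 with peptide (5–50 μg/mL). Fluorescence (ex 490/em 520 nm) read every 10 min for 100 min; Triton X-100 defines 100% release. Triplicate.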
# Escherichia coli [3] = assay: Induction of resistance development in Escherichia coli ATCC 25922 assessed as increase in MIC by microtiter plate reader assay; format: functional, organism-based
# Staphylococcus aureus [4] = assay: Induction of resistance development in methicillin resistant Staphylococcus aureus ATCC BAA-1556 assessed as increase in MIC by microtiter plate reader assay; format: functional, organism-based; outline: as §1
# Staphylococcus aureus [5] = assay: Induction of resistance development in Staphylococcus aureus ATCC 29213 assessed as increase in MIC by microtiter plate reader assay; format: functional, organism-based; outline: as §1
# [6] = Hemolytic activity in human RBC incubated for 2 hrs by spectrophotometric assay; format: toxicity, cell-based, Erythrocyte; settings: human red blood cells (RBC)
# Outline: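 Human RBCs with buffy coat removed, washed in PBS pH 7.4. Two-fold peptide dilutions in PBS mixed 1:1 with 4% (v/v) RBC suspension. Incubation 2 h at 37 °C without agitation, then centrifugation. Supernatant hemoglobin read at 567 nm. PBS set 0% and 1% Triton X-100 set 100% lysis. Triplicate.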
# [7] = Therapeutic index, ratio of HC50 for human RBC to MIC for methicillin resistant Staphylococcus aureus ATCC BAA-1556
# Outline: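 Human RBCs washed in PBS pH 7.4 and mixed 1:1 with two-fold peptide dilutions (4% v/v suspension), 2 h at 37 °C. Hemoglobin in supernatant read at 567 nm against PBS (0%) and 1% Triton X-100 (100%). HC50 is the concentration giving 50% hemolysis. Index is HC50 divided by MIC against MRSA.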
# Klebsiella pneumoniae = assay: Antibacterial activity against Klebsiella pneumoniae ATCC BAA-1705 incubated for 24 hrs by checkerboard assay; format: functional
# Staphylococcus aureus [8] = assay: Antibacterial activity against methicillin resistant Staphylococcus aureus ATCC BAA-1556 incubated for 24 hrs by checkerboard assay; format: functional
# Pseudomonas aeruginosa = assay: Antibacterial activity against Pseudomonas aeruginosa ATCC […] incubated for 24 hrs by checkerboard assay; format: functional
compound,measurement,setting,value
CCCCCCCCCC(=O)N[C@@H](Cc1c[nH]c2ccccc12)C(=O)N[C@H](CC(N)=O)C(=O)N[C@@H](CC(=O)O)C(=O)N[C@@H]1C(=O)NCC(=O)N[C@@H](CCCN)C(=O)N[C@@H](CC(=O)O)C(=O)N[C@H](C)C(=O)N[C@@H](CC(=O)O)C(=O)NCC(=O)N[C@H](CO)C(=O)N[C@@H]([C@H](C)CC(=O)O)C(=O)N[C@@H](CC(=O)c2ccccc2N)C(=O)O[C@@H]1C,Activity,Escherichia coli [1],Active
same,Activity,[2],7%
same,Activity,Escherichia coli [3],Active
same,Activity,Staphylococcus aureus [4],Active
same,Activity,Staphylococcus aureus [5],Active
N=C(N)NCCC[C@@H]1NC(=O)[C@H](CCCNC(=N)N)NC(=O)[C@H](CCCNC(=N)N)NC(=O)[C@H](Cc2c[nH]c3ccccc23)NC(=O)[C@H](Cc2c[nH]c3ccccc23)NC(=O)[C@H](Cc2c[nH]c3ccccc23)NC(=O)[C@H](Cc2c[nH]c3ccccc23)NC(=O)[C@H](Cc2c[nH]c3ccccc23)NC(=O)[C@H](CCCNC(=N)N)NC1=O,HC50 at 2 h,[6],100 µg/mL
same,TI,[7],12.5
C[C@@H](O)[C@H]1C(=O)N2C(C(=O)O)=C(S[C@@H]3CN[C@H](C(=O)N(C)C)C3)[C@H](C)[C@H]12 [MEROPENEM],MIC,Klebsiella pneumoniae,256 µg/mL
same,MIC,Staphylococcus aureus [8],32 µg/mL
same,MIC,Pseudomonas aeruginosa,32 µg/mL

# Source: ChEMBL document CHEMBL5236607, “Membrane-Active Cyclic Amphiphilic Peptides: Broad-Spectrum Antibacterial Activity Alone and in Combination with Antibiotics” (J Med Chem, 2022)
